Laboratory results reported in ChEMBL document CHEMBL1147848, “1-(5-Carboxy- and 5-carbamoylindol-1-yl)propan-2-ones as inhibitors of human cytosolic phospholipase A2alpha: bioisosteric replacement of the carboxylic acid and carboxamide moiety” (Bioorg Med Chem, 2007).
Active and inactive are the calls of the source. The rule behind the calls is not given here.

What follows are compounds tested against T1, Cytosolic phospholipase A2 (Homo sapiens, UniProt P47712) (assay: Inhibition of human platelet cPLA2-alpha assessed as arachidonic acid release by vesicle assay).
T1 sequence (P47712 whole entry): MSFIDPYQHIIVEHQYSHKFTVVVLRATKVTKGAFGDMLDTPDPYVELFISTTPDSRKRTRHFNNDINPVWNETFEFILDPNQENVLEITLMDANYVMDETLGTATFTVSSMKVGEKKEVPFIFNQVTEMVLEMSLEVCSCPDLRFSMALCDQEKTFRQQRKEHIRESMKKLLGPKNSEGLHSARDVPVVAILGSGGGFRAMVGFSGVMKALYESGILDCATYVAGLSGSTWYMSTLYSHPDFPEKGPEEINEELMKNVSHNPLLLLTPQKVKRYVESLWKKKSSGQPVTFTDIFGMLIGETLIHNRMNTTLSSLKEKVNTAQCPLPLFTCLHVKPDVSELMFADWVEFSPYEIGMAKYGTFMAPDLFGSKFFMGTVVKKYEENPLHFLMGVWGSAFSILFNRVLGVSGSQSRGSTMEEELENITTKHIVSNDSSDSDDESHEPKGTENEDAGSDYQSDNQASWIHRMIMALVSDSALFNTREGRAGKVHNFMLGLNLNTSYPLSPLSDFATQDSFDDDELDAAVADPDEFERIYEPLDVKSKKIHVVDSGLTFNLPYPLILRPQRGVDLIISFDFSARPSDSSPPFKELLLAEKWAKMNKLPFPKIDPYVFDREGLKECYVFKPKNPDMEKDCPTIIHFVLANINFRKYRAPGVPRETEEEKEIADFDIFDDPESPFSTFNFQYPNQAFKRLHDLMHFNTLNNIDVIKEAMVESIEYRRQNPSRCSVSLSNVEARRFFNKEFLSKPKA
How it was run: (§1)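 cPLA2α isolated from human platelets. Highest test concentration 10 µM, kept low to limit inhibitor mole fraction in the interface. Incubated 60 min. Released arachidonic acid is cleaned up by solid-phase extraction, then quantified by reversed-phase HPLC with UV detection at 200 nm.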

Row | SMILES | IC50
1 | CCCCC/C=C\C/C=C\C/C=C\C/C=C\CCCC(=O)C(F)(F)F [ARACHIDONYL TRIFLUOROMETHYLKETONE] | 2300 nM
2 | CCCCCCCCc1ccc(OCC(=O)Cn2ccc3cc(C(=O)N(C)C)ccc32)cc1 | 840 nM
3 | CCCCCCCCc1ccc(OCC(=O)Cn2ccc3cc(S(=O)(=O)NC)ccc32)cc1 | 310 nM
4 | CCCCCCCCc1ccc(OCC(=O)Cn2ccc3cc(-c4nnn[nH]4)ccc32)cc1 | 1100 nM
5 | CCCCCCCCc1ccc(OCC(=O)Cn2ccc3cc(S(=O)(=O)N(C)C)ccc32)cc1 | 500 nM
6 | CCCCCCCCc1ccc(OCC(=O)Cn2cc(C(=O)OC)c3cc(C(=O)O)ccc32)cc1 | 5 nM
7 | CCCCCCCCc1ccc(OCC(=O)Cn2ccc3cc(S(N)(=O)=O)ccc32)cc1 | 390 nM
8 | CCCCCCCCc1ccc(OCC(=O)Cn2ccc3cc(C(=O)NC)ccc32)cc1 | 370 nM
9 | CCCCCCCCc1ccc(OCC(=O)Cn2ccc3cc(-c4noc(=O)[nH]4)ccc32)cc1 | 3500 nM
10 | CCCCCCCCc1ccc(OCC(=O)Cn2ccc3cc(C(=O)N4CCOCC4)ccc32)cc1 | 500 nM

The compounds below were run against T2, Cytosolic phospholipase A2 (Homo sapiens) (UniProt P47712) (assay: Inhibition of human platelet cPLA2-alpha assessed as arachidonic acid release at 10 uM by vesicle assay).
T2 sequence (whole entry): T1 sequence (P47712 whole entry)
How it was run: as §1

Row | SMILES | Activity | inhibition
11 | CCCCCCCCc1ccc(OCC(=O)Cn2ccc3cc(-c4nc(CC)no4)ccc32)cc1 | inactive | 
12 | CCCCCCCCc1ccc(OCC(=O)Cn2ccc3cc(/C=C4\SC(=O)NC4=O)ccc32)cc1 |  | 29%
13 | CCCCCCCCc1ccc(OCC(=O)Cn2ccc3cc(-c4nc(Cc5ccccc5)no4)ccc32)cc1 | inactive | 
